Bioassay records (PubChem BioAssay)
This is a sample that favours compounds with a hit; in the whole collection about 2% have one here.
E-sel inducer = induces E-selectin expression in human endothelial cells. P16581. HUVEC E-selectin immunofluorescence imaging; normalized: neutral wells 0, TNF-alpha wells 100. activation, % at 7.58 µM. 260,000 tested, 0.37% active. AID 686992;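 active = mean E-selectin-positive cell signal at least 10% of the positive control, reached in at least 60% of replicates, without over 20% cell loss; inconclusive = no rule given, readout overlaps actives, possibly toxicity-flagged; inactive = the rest, including those meeting only one limit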
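Test system – human umbilical vein endothelial cells (HUVEC), E-selectin induction · Input – 3,000 HUVEC seeded per well · Buffer or medium – EGM-2, gelatin · Compound dosing – single-point compound dose · Detection – immunofluorescence imaging · Measure – percent E-selectin-positive cells · Controls – TNF-alpha high, DMSO low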
RAD54 branch = blocks human RAD54 Holliday junction branch migration. Q92698. FAM/BHQ fluorescence. inhibition, % at 10.4 µM. 360,000 tested, 0.14% active;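 active = mean normalized replicate activity at least 40 and at least half of replicates scoring 40 or more; inconclusive = only one of the two criteria met; inactive = mean below 40 and under half of replicates reaching 40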;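 note: 0% = median of neutral control wells and 100% = median of positive control wells; inhibitors cause a drop in the FAM fluorescence signal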
Target sequence (Q92698 whole entry, looked up): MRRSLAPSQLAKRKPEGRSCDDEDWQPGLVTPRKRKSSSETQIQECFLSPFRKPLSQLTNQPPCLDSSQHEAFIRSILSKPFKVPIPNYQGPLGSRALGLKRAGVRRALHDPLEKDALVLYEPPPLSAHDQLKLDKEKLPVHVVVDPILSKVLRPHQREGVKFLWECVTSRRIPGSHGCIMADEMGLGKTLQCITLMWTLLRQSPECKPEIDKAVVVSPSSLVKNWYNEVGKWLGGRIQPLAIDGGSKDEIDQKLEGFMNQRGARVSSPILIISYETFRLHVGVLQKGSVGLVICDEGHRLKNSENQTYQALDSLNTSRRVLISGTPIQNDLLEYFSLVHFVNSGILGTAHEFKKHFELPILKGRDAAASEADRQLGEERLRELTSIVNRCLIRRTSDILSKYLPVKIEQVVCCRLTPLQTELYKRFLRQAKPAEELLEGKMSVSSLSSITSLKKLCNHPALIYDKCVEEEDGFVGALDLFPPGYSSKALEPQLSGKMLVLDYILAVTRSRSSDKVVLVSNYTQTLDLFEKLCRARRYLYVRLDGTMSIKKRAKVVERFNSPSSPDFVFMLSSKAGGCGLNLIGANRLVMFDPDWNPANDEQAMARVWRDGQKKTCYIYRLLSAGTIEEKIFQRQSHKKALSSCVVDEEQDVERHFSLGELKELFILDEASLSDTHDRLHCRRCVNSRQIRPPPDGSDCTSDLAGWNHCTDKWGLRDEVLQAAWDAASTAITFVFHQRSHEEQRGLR
PglD DTNB = blocks C. jejuni PglD acetyltransferase activity | purified PglD enzyme, DTNB colorimetric CoA detection | inhibition, % at 12.5 µM | 360,000 tested, 0.098% active | AID 602405; in the data active = inhibition above about 16%, passing the limit was not always enough; inconclusive = no clear call, values can overlap the other calls
RAD52 anneal inh = blocks human RAD52 DNA annealing; P43351; recombinant RAD52 DNA annealing, FRET fluorescence; inhibition, % at 18.7 µM; 360,000 tested, 0.46% active;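 active = every replicate showing at least 50% inhibition; inconclusive = mean inhibition at least 50% but not in every replicate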
Ecoli rRNA inh = selective bacterial rRNA inhibition in E. coli | 350,000 tested, 1.6% active | E. coli WT GFP vs humanized-ribosome RFP mutants, fluorescence, 24 h; stronger effect = lower value; DMSO median 0, no signal -100 | GFP signal change (wild-type ribosome), % (test concentration not listed);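 active = significant combined selectivity score with lowered wild-type GFP, culture density cut under 30%, mutant RFP and density less affected; inactive = any of these conditions unmet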
Xi reactivation = reactivates the inactive X chromosome in mouse fibroblasts. activation, % at 7.58 µM. XiGFP mouse fibroblasts, % GFP-positive cells imaging, 3 d; cells co-treated with 5-aza-dC sensitizer; scaled so ellipticine positive control = 100%. 360,000 tested, 0.055% active. AID 743238;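 active = mean normalized replicate activation at least 10% and every replicate at or above 10%; inconclusive = only one of the two criteria met; inactive = mean below 10% and not all replicates reach 10%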;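 note: 0% = median of on-plate neutral control wells and 100% = ellipticine 6 µM median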
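Assay system – SV40-immortalized XiGFP fibroblast cells, line 68-5-11 · Buffer or medium – DMEM supplemented with 5-aza-dC as sensitizing agent · Dosing – one concentration, pinned · Benchmarks – positive control ellipticine, 6 µM final · Times – 3 days compound exposure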
AID977621 = wild-type E. coli growth inhibition versus H69 humanized strain – H69 mutant RFP, wild-type GFP, cherry-pick, dose response. fluorescence, 24 h. AID 977621. shares compounds with Ecoli rRNA inh. 1,900 tested, under 10 active. activity change, negative = inhibition at 50 µM;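 active = Wild-type ribosome reporter drop at least double the humanized mutant ribosome reporter drop, growth loss under a set limit; inconclusive = no clear call, values can overlap the other calls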;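 note: wild-type GFP and H69 mutant RFP strains grown together 50/50 in each well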
AID977628 = E. coli growth inhibition, wild-type GFP versus h24 humanized RFP strain, dose response, h24 mutant RFP vs wild-type GFP, cherry-pick; E. coli WT GFP strain growth, fluorescence, 24 h; AID 977628; 1,900 tested, under 10 active; shares compounds with Ecoli rRNA inh; activity change, negative = inhibition at 50 µM;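 active = compound lowering the normal-ribosome reporter at least twice as much as the humanized-ribosome reporter, growth loss under a set limit; inconclusive = no clear call, values can overlap the other calls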;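 note: wild-type GFP and h24 humanized RFP strains co-cultured 1 to 1 per well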
Numbers without * were called inactive; ? = inconclusive; nt = not tested or not shown.

SMILES	E-sel inducer	RAD54 branch	PglD DTNB	RAD52 anneal inh	Ecoli rRNA inh	Xi reactivation	AID977621	AID977628
O=C(NCCCN1CCOCC1)c1sc2cc([N+](=O)[O-])ccc2c1Cl	nt	8	-7	nt	nt	nt	nt	-8.6
COc1cc2[nH]c(=S)nc(NCC3CCCO3)c2cc1OC (stereo unspecified)	nt	-11	6	7	3	nt	nt	nt
Cc1cc(NC(=O)CCN2C(=O)C3C4C=CC(C4)C3C2=O)ccc1Br (stereo unspecified)	0	-6	-1	-9	-21*	0	-8.3	-18
CCCC(=O)N1CC2(C1)CN(Cc1ccncc1)[C@@H](CO)c1[nH]c3cc(OC)ccc3c12	nt	nt	nt	nt	0	0	nt	nt
C[C@@H]1CN([C@@H](C)CO)C(=O)c2cc(NC(=O)C3CCCCC3)ccc2O[C@@H](C)CCCCO[C@H]1CN(C)C	0	nt	nt	nt	2	0	nt	nt
CCCc1cn(CC[C@@H]2CC[C@H](NC(=O)CCN3CCCCC3)[C@@H](CO)O2)nn1	0	-6	-3	0	2	1	nt	nt
Cc1ccc(Cl)cc1N1CCN(S(C)(=O)=O)CC1	nt	5	-7	-12	-35*	nt	nt	?
COc1ccccc1S(=O)(=O)N(C)C[C@H]1Oc2cc(Br)ccc2S(=O)(=O)N([C@@H](C)CO)C[C@H]1C	0	7	6	-15	1	1	nt	nt
C[C@@H]1CN([C@H](C)CO)C(=O)Cc2cc(NC(=O)Nc3ccccc3)ccc2O[C@H]1CN(C)C(=O)Nc1ccc(C(F)(F)F)cc1	0	5	4	nt	-4	0	nt	nt
COC(=O)Cc1c(O)ccn(CCc2ccc(OC)c(OC)c2)c1=O	nt	-2	-2	-6	12	0	nt	nt
CCCc1nc2ccc(Br)cn2c1Cc1cccc(Cl)c1	0	-5	-1	-26	-22*	0	-3.2	-3.3
Cc1ccc(C2NC(c3ccc(C)cc3)C(C)C(=O)C2C)cc1 (stereo unspecified)	0	nt	nt	-8	-27*	0	-11	-5.2
Cc1ccc(OCc2n[nH]c(=S)n2-c2ccccc2)cc1C	nt	nt	nt	-16	-23	0	nt	nt
Cc1ccc(Cn2cnc3ccccc32)cc1	nt	-6	-1	10	-25*	nt	-13	-0.7
CCC1CCCCN1C(=O)CSc1nnc(-c2cccc(Cl)c2)o1 (stereo unspecified)	nt	3	-3	-8	-26*	0	-12	-15
CN(C)S(=O)(=O)c1cccc(C(=O)Nc2ccc(C(=O)Nc3cccc(S(N)(=O)=O)c3)cc2)c1	2	-7	-2	-95	-24*	0	nt	-8
CCOC(=O)C1(CCCc2ccccc2)CCN(C(=O)CCn2cncn2)CC1	0	nt	nt	-6	-20*	0	-4.1	-11
CC(C)Cn1c(=O)c2ccccc2c2ccccc2c1=O	nt	3	-1	1	-28*	nt	-5.1	nt
COC(=O)[C@@H](Cc1c[nH]c2ccccc12)NCc1cccc(B(O)O)c1	0	0	1	-19	-20*	0	?	nt
CC(=O)Nc1nc(N)n(-c2ccccc2)n1	nt	-7	6	nt	nt	nt	nt	nt
COc1cccc(CNC(=O)c2ccc3c(c2)S(=O)(=O)N=C2CCCCCN23)c1	nt	-1	4	-4	8	0	nt	nt
CC(C)CC#Cc1cnc2c(c1)C(=O)N([C@H](C)CO)C[C@H](C)[C@@H](CN(C)Cc1cncnc1)O2	0	-12	0	1	0	-1	nt	nt
CCOc1cc(/C=C(\CC(=O)O)c2nc3ccccc3s2)ccc1OC	3	nt	nt	-38	-21*	1	-8	-12
Cc1noc(C)c1COc1cccc(C(=O)N2CCc3ccccc32)c1	2	-10	0	-21	-41*	0	-7.5	-11
CC(C)(C)c1ccc2c(c1)C(c1ccc3c(c1)OCO3)CC(=O)O2 (stereo unspecified)	5	-15	6	-16	-25*	0	-3.7	nt
SMILES	E-sel inducer	RAD54 branch	PglD DTNB	RAD52 anneal inh	Ecoli rRNA inh	Xi reactivation	AID977621	AID977628
CCOC(=O)c1ccc(NC(=O)CSc2nnc(CNc3ccc(C)cc3)n2C)cc1	nt	-8	0	nt	nt	nt	nt	nt
CCCCCCOC(=O)C[N+](C)(C)CCOC1CC2CCC1(C)C2(C)C (stereo unspecified)	nt	-5	-5	nt	nt	nt	nt	nt
C[C@@H]1CCCCO[C@H](CN(C)C(=O)CCCN(C)C)[C@@H](C)CN([C@H](C)CO)C(=O)c2cc(NC(=O)Nc3cccc4ccccc34)ccc2O1	0	10	0	9	-1	-1	?	8.2
CCC(=O)Nc1nc2c(OC)ccc(OC)c2s1	0	3	5	-8	-21*	0	-10	nt
Cc1ccc(S(=O)(=O)Nc2ccc3c(c2)CC(=O)N([C@H](C)CO)C[C@H](C)[C@H](CN(C)C(=O)Nc2cccc4ccccc24)O3)cc1	0	11	-1	6	2	0	nt	nt
O=S(=O)(c1cccc(-c2nc3ccccc3s2)c1)N1CCCC1	nt	-3	1	1	-22*	nt	-0.21	?
CC(C(=O)Nc1nc2ccccc2s1)n1cc([N+](=O)[O-])cn1 (stereo unspecified)	nt	nt	nt	-12	-18*	0	-18	nt
COCC(=O)N1CC2(CN(Cc3cccnc3)C2)c2c(n(C)c3cc(OC)ccc23)[C@@H]1CO	0	nt	nt	5	-1	0	nt	nt
CCc1cnc(N2[C@H](C#N)[C@@H](c3ccc(-c4cccc(F)c4)cc3)[C@@H]2CO)s1	0	-9	0	-35	-2	0	nt	nt
O=C(NCc1ccccc1)c1ccc(-c2cn[nH]c2)c2ccoc12	0	-1	-1	-7	-20*	0	2.6	-8.2
COCCNC(=S)N(CCc1c(C)[nH]c2ccc(F)cc12)Cc1cccs1	2	nt	nt	-16	-47	0	nt	nt
O=C(Nc1ccc2nc(-c3ccccc3)[nH]c2c1)c1cccs1	nt	4	-5	-6	-32*	nt	-9	nt
O=C(Cc1cccc(NC(=O)C2CCCN(C(=O)CCc3ccccc3)C2)c1)Nc1cccc(C(=O)N2CCCC2)c1 (stereo unspecified)	1	1	4	-42	-19*	0	?	nt
CCNc1nc(N)c(C(=O)C23CC4CC(CC(C4)C2)C3)s1	nt	-6	-6	-10	-23*	0	7.1	-6.3
